Source: ChEMBL document CHEMBL1150425, “Parallel one-pot synthesis and structure-activity relationship study of symmetric formimidoester disulfides as a novel class of potent non-nucleoside HIV-1 reverse transcriptase inhibitors” (Bioorg Med Chem, 2008)
Active and inactive are the calls of the source. The calls are words filed in the database; no cut-off is given here.

Tests used:
[1] = test system: Human immunodeficiency virus 1; test: Antiviral activity against HIV1 in MT4 cells assessed as reduction of virus induced cytopathogenicity by MTT method; format: functional, organism-based; settings: Human immunodeficiency virus 1, MT4
Summary of the method: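 MT-4 cells infected with wild-type HIV-1; EC50 = concentration giving 50% protection of cells from virus-induced cytopathogenicity, viability read by MTT. Triplicate samples.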

[2] = Cytotoxicity against human MT4 cells by MTT method; format: cell-based
Summary of the method: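 Mock-infected MT-4 cells, run in parallel with the antiviral test; CC50 = concentration reducing viability by 50%, read by MTT. Triplicate samples.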

[3] = Selectivity index, ratio of CC50 for human MT4 cells to EC50 for HIV1 cells; format: toxicity, cell-based; settings: read-out: Ratio CC50/EC50
Summary of the method: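 Ratio of CC50 (mock-infected MT-4 viability, MTT) to EC50 (50% protection of MT-4 cells from HIV-1 cytopathogenicity, MTT), both taken from the same parallel cell-based run.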

[4] = test system: Human immunodeficiency virus 1; test: Antiviral activity against HIV1 with reverse transcriptase K103R mutation; format: functional, organism-based
Summary of the method: (§1)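 MT-4 cells infected with the mutant HIV-1 strain; protection from virus-induced cytopathogenicity read by MTT. EC50 is the concentration (µM) giving 50% protection. Cytotoxicity was assayed in parallel on mock-infected MT-4 cells by MTT. Triplicate samples.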

[5] = test system: Human immunodeficiency virus 1; test: Antiviral activity against HIV1 with reverse transcriptase Y181C mutation; format: functional, organism-based; summary of the method: as §1
[6] = biological target: Human immunodeficiency virus type 1 reverse transcriptase (Human immunodeficiency virus 1, UniProt Q72547); test: Inhibition of HIV1 virion-associated reverse transcriptase

Row | IC50 [6] [µM] | SMILES | EC50 [1] [µM] | CC50 [2] [µM] | selectivity ratio [3] | EC50 [4] [µM] | EC50 [5] [µM] | Activity [4]
1 | – | Cc1ccc(/N=C(\OCCN2C(=O)c3ccccc3C2=O)SS/C(=N/c2ccc(C)c(Cl)c2)OCCN2C(=O)c3ccccc3C2=O)cc1Cl | 0.2 | > 100 | > 500 | – | – | –
2 | – | O=C1c2ccccc2C(=O)N1CCO/C(=N\c1ccc([N+](=O)[O-])cc1)SS/C(=N/c1ccc([N+](=O)[O-])cc1)OCCN1C(=O)c2ccccc2C1=O | 0.07 | > 100 | > 1430 | 62 | 57 | –
3 | – | O=C1c2ccccc2C(=O)N1CCO/C(=N\c1cc(F)ccc1F)SS/C(=N/c1cc(F)ccc1F)OCCN1C(=O)c2ccccc2C1=O | 1.3 | 52 | 40 | – | – | –
4 | – | c1ccc(CCO/C(=N\c2ccccc2)SS/C(=N/c2ccccc2)OCCc2ccccc2)cc1 | 11 | 70 | 6.4 | – | – | –
5 | – | O=C1Nc2ccc(Cl)cc2C(C#CC2CC2)(C(F)(F)F)O1 (single isomer, unassigned) [EFAVIRENZ] | – | – | – | 0.04 | 0.01 | –
6 | – | O=C1c2ccccc2C(=O)N1CCO/C(=N\c1cc(F)cc(F)c1)SS/C(=N/c1cc(F)cc(F)c1)OCCN1C(=O)c2ccccc2C1=O | > 37 | 37 | < 1 | – | – | –
7 | – | COc1cccc(/N=C(\OCCN2C(=O)c3ccccc3C2=O)SS/C(=N/c2cccc(OC)c2)OCCN2C(=O)c3ccccc3C2=O)c1 | 1.3 | 80 | 61 | – | – | –
8 | – | Cc1ccccc1/N=C(\OCCN1C(=O)c2ccccc2C1=O)SS/C(=N/c1ccccc1C)OCCN1C(=O)c2ccccc2C1=O | > 11 | 11 | < 1 | – | – | –
9 | – | O=C1c2ccccc2C(=O)N1CCO/C(=N\c1ccc(Cl)cc1)SS/C(=N/c1ccc(Cl)cc1)OCCN1C(=O)c2ccccc2C1=O | 0.02 | 88 | 5500 | – | – | –
10 | – | O=C1c2ccccc2C(=O)N1CCO/C(=N\c1ccc(F)cc1F)SS/C(=N/c1ccc(F)cc1F)OCCN1C(=O)c2ccccc2C1=O | 0.05 | 27 | 541 | – | – | –
11 | – | CC(=O)c1ccc(/N=C(\OCCN2C(=O)c3ccccc3C2=O)SS/C(=N/c2ccc(C(C)=O)cc2)OCCN2C(=O)c3ccccc3C2=O)cc1 | 24 | > 100 | > 4.2 | – | – | –
12 | – | O=C1c2ccccc2C(=O)N1CCO/C(=N\c1ccc(F)cc1)SS/C(=N/c1ccc(F)cc1)OCCN1C(=O)c2ccccc2C1=O | 0.02 | 29 | 1450 | – | – | –
13 | – | N#Cc1ccc(/N=C(\OCCN2C(=O)c3ccccc3C2=O)SS/C(=N/c2ccc(C#N)cc2)OCCN2C(=O)c3ccccc3C2=O)cc1 | 0.1 | > 100 | > 1000 | – | – | –
14 | – | O=C1c2ccccc2C(=O)N1CCO/C(=N\c1ccc(Cl)c(C(F)(F)F)c1)SS/C(=N/c1ccc(Cl)c(C(F)(F)F)c1)OCCN1C(=O)c2ccccc2C1=O | 28 | > 100 | > 3.6 | – | – | –
15 | – | O=C1c2ccccc2C(=O)N1CCO/C(=N\c1cccc(Cl)c1Cl)SS/C(=N/c1cccc(Cl)c1Cl)OCCN1C(=O)c2ccccc2C1=O | 18 | 37 | 2.1 | – | – | –
16 | – | O=C1c2ccccc2C(=O)N1CCO/C(=N\c1ccc(Cl)cc1Cl)SS/C(=N/c1ccc(Cl)cc1Cl)OCCN1C(=O)c2ccccc2C1=O | 4 | > 100 | > 25 | – | – | –
17 | – | O=C1c2ccccc2C(=O)N1CCO/C(=N\c1cccc2ccccc12)SS/C(=N/c1cccc2ccccc12)OCCN1C(=O)c2ccccc2C1=O | 8 | > 100 | > 13 | – | – | –
18 | – | Cc1ccc(/N=C(\OCCN2C(=O)c3ccccc3C2=O)SS/C(=N/c2ccc(C)cc2)OCCN2C(=O)c3ccccc3C2=O)cc1 | 0.04 | 21 | 525 | – | – | –
19 | – | O=C1c2ccccc2C(=O)N1CCO/C(=N\C1CC1)SS/C(=N/C1CC1)OCCN1C(=O)c2ccccc2C1=O | > 100 | > 100 | – | – | – | –
20 | – | O=C1c2ccccc2C(=O)N1CCO/C(=N\c1cccc(Br)c1)SS/C(=N/c1cccc(Br)c1)OCCN1C(=O)c2ccccc2C1=O | 6 | 89 | 15 | – | – | –
21 | – | Cc1cc(Br)cc(C)c1/N=C(\OCCN1C(=O)c2ccccc2C1=O)SS/C(=N/c1c(C)cc(Br)cc1C)OCCN1C(=O)c2ccccc2C1=O | > 100 | > 100 | – | – | – | –
22 | – | O=C1c2ccccc2C(=O)N1CCO/C(=N\c1ccccc1F)SS/C(=N/c1ccccc1F)OCCN1C(=O)c2ccccc2C1=O | 1.2 | 43 | 36 | – | – | –

Row | IC50 [6] [µM] | SMILES | EC50 [1] [µM] | CC50 [2] [µM] | selectivity ratio [3] | EC50 [4] [µM] | EC50 [5] [µM] | Activity [4]
23 | – | O=C1c2ccccc2C(=O)N1CCO/C(=N\c1cccc(Cl)c1)SS/C(=N/c1cccc(Cl)c1)OCCN1C(=O)c2ccccc2C1=O | 0.4 | 36 | 90 | – | – | –
24 | 0.74 | O=C1c2ccccc2C(=O)N1CCO/C(=N\c1ccc(Br)cc1)SS/C(=N/c1ccc(Br)cc1)OCCN1C(=O)c2ccccc2C1=O | 0.01 | 42 | 4200 | – | – | –
25 | – | O=C1c2ccccc2C(=O)N1CCO/C(=N\c1ccc(Cl)c([N+](=O)[O-])c1)SS/C(=N/c1ccc(Cl)c([N+](=O)[O-])c1)OCCN1C(=O)c2ccccc2C1=O | 0.07 | 18 | 257 | – | – | –
26 | – | O=C1c2ccccc2C(=O)N1CCCO/C(=N\c1ccc(Br)cc1)SS/C(=N/c1ccc(Br)cc1)OCCCN1C(=O)c2ccccc2C1=O | > 100 | > 100 | – | – | – | –
27 | – | O=C1c2ccccc2C(=O)N1CCO/C(=N\c1ccc(Cl)c(Cl)c1)SS/C(=N/c1ccc(Cl)c(Cl)c1)OCCN1C(=O)c2ccccc2C1=O | 7 | > 100 | > 14 | – | – | –
28 | – | O=C1c2ccccc2C(=O)N1CCO/C(=N\Cc1ccccc1)SS/C(=N/Cc1ccccc1)OCCN1C(=O)c2ccccc2C1=O | 7 | > 100 | > 14 | – | – | –
29 | 1.06 | S=C(NCCc1ccccn1)Nc1ccc(Br)cn1 [TROVIRDINE] | – | – | 3000 | – | – | –
30 | – | O=C1c2ccccc2C(=O)N1CCO/C(=N\c1cccc(F)c1)SS/C(=N/c1cccc(F)c1)OCCN1C(=O)c2ccccc2C1=O | 5 | 38 | 7.6 | – | – | –
31 | – | O=C1c2ccccc2C(=O)N1CCO/C(=N\c1ccccc1)SS/C(=N/c1ccccc1)OCCN1C(=O)c2ccccc2C1=O | 0.35 | 80 | 229 | – | – | –
32 | – | O=C1c2ccccc2C(=O)N1CCO/C(=N\c1ccc(C(F)(F)F)cc1)SS/C(=N/c1ccc(C(F)(F)F)cc1)OCCN1C(=O)c2ccccc2C1=O | 0.1 | > 100 | > 1000 | – | – | –
33 | – | Cc1cc(C)cc(/N=C(\OCCN2C(=O)c3ccccc3C2=O)SS/C(=N/c2cc(C)cc(C)c2)OCCN2C(=O)c3ccccc3C2=O)c1 | 3 | > 100 | > 33 | – | – | –
34 | – | O=C1c2ccccc2C(=O)N1CCO/C(=N\c1cc(Cl)cc(Cl)c1)SS/C(=N/c1cc(Cl)cc(Cl)c1)OCCN1C(=O)c2ccccc2C1=O | > 42 | 42 | < 1 | – | – | –
35 | – | COc1ccc(/N=C(\OCCN2C(=O)c3ccccc3C2=O)SS/C(=N/c2ccc(OC)cc2)OCCN2C(=O)c3ccccc3C2=O)cc1 | 0.06 | 90 | 1500 | – | – | –
36 | – | Cc1ccc2c(c1)C(=O)N(CCO/C(=N\c1ccc(Br)cc1)SS/C(=N/c1ccc(Br)cc1)OCCN1C(=O)c3ccc(C)cc3C1=O)C2=O | 1.3 | > 100 | > 77 | – | – | –
37 | – | O=C1c2ccccc2C(=O)N1CCO/C(=N\c1cc(Cl)ccc1Cl)SS/C(=N/c1cc(Cl)ccc1Cl)OCCN1C(=O)c2ccccc2C1=O | > 100 | > 100 | – | – | – | –
38 | – | O=C1c2ccccc2C(=O)N1CCO/C(=N\c1c(F)cc(F)cc1F)SS/C(=N/c1c(F)cc(F)cc1F)OCCN1C(=O)c2ccccc2C1=O | 1.2 | 39 | 33 | – | – | –
39 | – | O=C1c2ccccc2C(=O)N1CCO/C(=N\c1ccc(I)cc1)SS/C(=N/c1ccc(I)cc1)OCCN1C(=O)c2ccccc2C1=O | 0.03 | 48 | 1600 | – | – | –
40 | – | O=C1c2ccccc2C(=O)N1CCO/C(=N\c1cccc(C(F)(F)F)c1)SS/C(=N/c1cccc(C(F)(F)F)c1)OCCN1C(=O)c2ccccc2C1=O | 2.3 | 22 | 9.6 | – | – | –
41 | – | Cc1cc(Br)ccc1/N=C(\OCCN1C(=O)c2ccccc2C1=O)SS/C(=N/c1ccc(Br)cc1C)OCCN1C(=O)c2ccccc2C1=O | 1.8 | 80 | 44 | – | 35 | inactive
42 | – | O=C1c2ccccc2C(=O)N1CCO/C(=N\c1ccccc1Cl)SS/C(=N/c1ccccc1Cl)OCCN1C(=O)c2ccccc2C1=O | > 9 | 9 | < 1 | – | – | –
43 | – | O=C1c2ccccc2C(=O)N1CCO/C(=N\c1cccc([N+](=O)[O-])c1)SS/C(=N/c1cccc([N+](=O)[O-])c1)OCCN1C(=O)c2ccccc2C1=O | 0.7 | > 100 | > 143 | – | – | –
